Measurements taken from ChEMBL document CHEMBL1141109, “Synthesis of an estrogen receptor beta-selective radioligand: 5-[18F]fluoro-(2R,3S)-2,3-bis(4-hydroxyphenyl)pentanenitrile and comparison of in vivo distribution with 16alpha-[18F]fluoro-17beta-estradiol” (J Med Chem, 2005).
Values belong to the molecule of their own block, whether it stands above or below them.

Experiments:
[1] = Biodistribution of [18F]FES in alpha estrogen receptor knock out mouse spleen after 30 min; (n=3); type: ADME, organism-based; conditions: in vivo, 0.5 h
[2] = Biodistribution of [18F]FES in beta estrogen receptor knock out mouse ovaries after 30 min; (n=3); type: ADME, organism-based, Female gonad; conditions: in vivo, 0.5 h
[3] = Biodistribution of [18F]FES in beta estrogen receptor knock out mouse ovaries after 30 min(n=2); mice in nonestrus stage; type: ADME, organism-based, Female gonad; conditions: in vivo, 0.5 h
[4] = Biodistribution of [18F]FES in beta estrogen receptor knock out mouse blood after 30 min(n=2); mice in nonestrus stage; type: ADME, organism-based; conditions: in vivo, 0.5 h
[5] = Biodistribution of [18F]FES in beta estrogen receptor knock out mouse brain after 30 min(n=2); mice in nonestrus stage; type: ADME, organism-based; conditions: in vivo, 0.5 h
[6] = Biodistribution of [18F]FES in beta estrogen receptor knock out mouse heart after 30 min(n=2); mice in nonestrus stage; type: ADME, organism-based; conditions: in vivo, 0.5 h
[7] = Biodistribution of [18F]FES in beta estrogen receptor knock out mouse spleen after 30 min(n=2); mice in nonestrus stage; type: ADME, organism-based; conditions: in vivo, 0.5 h
[8] = Biodistribution of [18F]FES in beta estrogen receptor knock out mouse brain after 2 h; (n=3); type: ADME, organism-based; conditions: in vivo
[9] = Biodistribution of [18F]FES in beta estrogen receptor knock out mouse heart after 2 h; (n=3); type: ADME, organism-based; conditions: in vivo
[10] = Biodistribution of [18F]FES in beta estrogen receptor knock out mouse liver after 1 h; (n=3); type: ADME, organism-based; conditions: in vivo
[11] = Biodistribution of [18F]FES in beta estrogen receptor knock out mouse liver after 2 h; (n=3); type: ADME, organism-based; conditions: in vivo
[12] = Biodistribution of [18F]-FES in beta estrogen receptor knock out mouse thymus after 1 h; (n=3); type: ADME, organism-based; conditions: in vivo
Method in brief: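 Female βERKO mice in estrus were used because repeated swabbing had induced pseudopregnancy. They were fed estrogen-free chow. Each received 13 µCi [18F]FES in 100 µL 10% ethanol/saline and was sacrificed at 30 min, 1 h or 2 h (n = 3 each). Tissue uptake is given as %ID/g ± SD.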

[13] = Biodistribution of [18F]FES in beta estrogen receptor knock out mouse fat after 1 h; (n=3); type: ADME, organism-based, Adipose tissue; conditions: in vivo
[14] = Biodistribution of [18F]FES in beta estrogen receptor knock out mouse blood after 2 h; (n=3); type: ADME, organism-based; conditions: in vivo
[15] = Biodistribution of [18F]FES in alpha estrogen receptor knock out mouse uterus after 2 h; (n=3); type: ADME, organism-based; conditions: in vivo
[16] = Biodistribution of [18F]FES in beta estrogen receptor knock out mouse muscle after 30 min; (n=3); type: ADME, organism-based, Muscle tissue; conditions: in vivo, 0.5 h
[17] = Biodistribution of [18F]FEDPN in alpha estrogen receptor knock out mouse brain after 30 min; (n=3); type: ADME, organism-based; conditions: in vivo, 0.5 h
Method in brief: (§1)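 ERKO female mice (αERKO or βERKO), rested 48 h after shipping, placed on estrogen-free chow, and staged by daily vaginal smears. Injected in a nonestrous stage with 11 µCi [18F]FEDPN in 130 µL of 10% ethanol/saline. Killed at 30 min, 1 h or 2 h. Organs counted and reported as %ID/g ± SD, three animals per point.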

[18] = Biodistribution of [18F]FEDPN in alpha estrogen receptor knock out mouse heart after 30 min; (n=3); type: ADME, organism-based; conditions: in vivo, 0.5 h; method in brief: as §1
[19] = Biodistribution of [18F]FEDPN in beta estrogen receptor knock out mouse uterus after 30 min; (n=3); type: ADME, organism-based; conditions: in vivo, 0.5 h
Method in brief: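 αERKO and βERKO mice were fed estrogen-free chow and staged by daily vaginal smears. Mice in a nonestrous stage each received 11 µCi tracer in 130 µL 10% ethanol/saline. Organs were taken at 30 min, 1 h or 2 h and gamma-counted. Uptake is expressed as %ID/g ± SD, three animals per point.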

[20] = Biodistribution of [18F]FEDPN in alpha estrogen receptor knock out mouse thymus after 30 min; (n=3); type: ADME, organism-based; conditions: in vivo, 0.5 h
Method in brief: (§2)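 αERKO and βERKO mice, staged by daily vaginal smears and kept on estrogen-free chow, were studied in a nonestrous stage. Each mouse received 11 μCi of tracer in 130 μL of 10% ethanol/saline. Mice were killed at 30 min, 1 h or 2 h (n = 3 each). Organs were removed, blotted, weighed and gamma-counted against an injectate standard. Uptake is given as %ID/g ± SD.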

[21] = Biodistribution of [18F]FEDPN in beta estrogen receptor knock out mouse spleen after 1 h; (n=3); type: ADME, organism-based; conditions: in vivo; method in brief: as §2
[22] = Biodistribution of [18F]FEDPN in beta estrogen receptor knock out mouse spleen after 2 h; (n=3); type: ADME, organism-based; conditions: in vivo; method in brief: as §2
[23] = Biodistribution of [18F]FEDPN in alpha estrogen receptor knock out mouse fat after 2 h; (n=3); type: ADME, organism-based, Adipose tissue; conditions: in vivo; method in brief: as §1
[24] = Biodistribution of [18F]FEDPN in beta estrogen receptor knock out mouse lung after 1 h; (n=3); type: ADME, organism-based; conditions: in vivo; method in brief: as §2
[25] = Biodistribution of [18F]FEDPN in beta estrogen receptor knock out mouse blood after 2 h; (n=3); type: ADME, organism-based; conditions: in vivo; method in brief: as §2
[26] = Biodistribution of [18F]FEDPN in beta estrogen receptor knock out mouse brain after 2 h; (n=3); type: ADME, organism-based; conditions: in vivo; method in brief: as §2
[27] = Biodistribution of [18F]-FEDPN in rat bone after 2 h when given in tail vein; (n=5); type: ADME, organism-based, Bone element; conditions: in vivo, iv
Method in brief: (§3)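 Immature female Sprague–Dawley rats (<25 days old) anesthetized with isoflurane/O2. Given 20 µCi tracer by tail vein in 150 µL of 20% ethanol/saline. […] Killed at 30 min, 1 h or 2 h. Blood and organs blotted, weighed and gamma-counted against a standard dilution of the injectate. Reported as %ID/g ± SD, n=5.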

[28] = Biodistribution of [18F]FEDPN in rat blood after 2 h when given in tail vein; (n=5); type: ADME, organism-based; conditions: in vivo, iv
Method in brief: (§4)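 Immature female Sprague–Dawley rats (<25 days old) under isoflurane/O2 got 20 µCi tracer in 150 µL 20% ethanol/saline by tail vein. […] Rats were killed at 30 min, 1 h or 2 h. Organs were blotted, weighed and gamma-counted against an injectate standard. Data are %ID/g ± SD, five rats per point.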

[29] = Biodistribution of [18F]-FEDPN in rat fat after 30 min when given in tail vein; (n=5); type: ADME, organism-based, Adipose tissue; conditions: in vivo, iv, 0.5 h; method in brief: as §3
[30] = Biodistribution of [18F]-FEDPN in rat thymus after 2 hr when given in tail vein; (n=5); type: ADME, organism-based; conditions: in vivo, iv; method in brief: as §3
[31] = Biodistribution of [18F]FEDPN in rat fat after 1 h block when given in tail vein; (n=5); type: ADME, organism-based, Adipose tissue; conditions: in vivo, iv; method in brief: as §4
[32] = Biodistribution of [18F]FEDPN in beta estrogen receptor knock out mouse liver after 1 h; (n=3); type: ADME, organism-based; conditions: in vivo; method in brief: as §2
[33] = Biodistribution of [18F]FEDPN in alpha estrogen receptor knock out mouse liver after 1 h; (n=3); type: ADME, organism-based; conditions: in vivo; method in brief: as §1
[34] = Biodistribution of [18F]FEDPN in alpha estrogen receptor knock out mouse liver after 2 h; (n=3); type: ADME, organism-based; conditions: in vivo; method in brief: as §1
[35] = Biodistribution of [18F]FEDPN in alpha estrogen receptor knock out mouse lung after 30 min; (n=3); type: ADME, organism-based; conditions: in vivo, 0.5 h; method in brief: as §2
[36] = Biodistribution of [18F]FEDPN in alpha estrogen receptor knock out mouse muscle after 1 h; (n=3); type: ADME, organism-based, Muscle tissue; conditions: in vivo; method in brief: as §2
[37] = Biodistribution of [18F]FEDPN in alpha estrogen receptor knock out mouse thymus after 1 h; (n=3); type: ADME, organism-based; conditions: in vivo; method in brief: as §2

Biodistribution [1]: 0.59 %ID/g
Biodistribution [2]: 6.54 %ID/g
Biodistribution [3]: 6.6 %ID/g
Biodistribution [4]: 0.73 %ID/g
Biodistribution [5]: 0.81 %ID/g
Biodistribution [6]: 0.95 %ID/g
Biodistribution [7]: 1.29 %ID/g
Biodistribution [8]: 0.14 %ID/g
Biodistribution [9]: 0.2 %ID/g
Biodistribution [10]: 5.85 %ID/g
Biodistribution [11]: 4.54 %ID/g
Biodistribution [12]: 0.92 %ID/g
Biodistribution [13]: 1.07 %ID/g
Biodistribution [14]: 0.16 %ID/g
Biodistribution [15]: 0.36 %ID/g
Biodistribution [16]: 1.7 %ID/g
SMILES: C[C@]12CC[C@@H]3c4ccc(O)cc4CC[C@H]3[C@@H]1C[C@@H](F)[C@@H]2O [FLUOROESTRADIOL]

Biodistribution [17]: 0.96 %ID/g
Biodistribution [18]: 1.57 %ID/g
Biodistribution [19]: 1.85 %ID/g
Biodistribution [20]: 1.27 %ID/g
Biodistribution [21]: 0.4 %ID/g
Biodistribution [22]: 0.12 %ID/g
Biodistribution [23]: 0.09 %ID/g
Biodistribution [24]: 1.71 %ID/g
Biodistribution [25]: 0.18 %ID/g
Biodistribution [26]: 0.3 %ID/g
Biodistribution [27]: 1.88 %ID/g
Biodistribution [28]: 0.24 %ID/g
Biodistribution [29]: 0.57 %ID/g
Biodistribution [30]: 0.08 %ID/g
Biodistribution [31]: 0.21 %ID/g
Biodistribution [32]: 3.79 %ID/g
Biodistribution [33]: 3.8 %ID/g
Biodistribution [34]: 1.93 %ID/g
Biodistribution [35]: 4.32 %ID/g
Biodistribution [36]: 0.59 %ID/g
Biodistribution [37]: 0.68 %ID/g
SMILES: N#C[C@H](c1ccc(O)cc1)[C@@H](CCF)c1ccc(O)cc1
